Bioassay records: PubChem BioAssay, Broad Institute
Rtt109 Vps75: inhibitors of C. albicans Rtt109/Vps75 HAT, primary screen, biochemical, ThioGlo CoA-SH fluorescence, plate reader | purified Rtt109/Vps75, 4 h | inhibition, % at 34.9 µM | actives 0.16% (n = 330,000) | AID 540336, 2011;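 active = inhibition of at least 50% in every replicate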
miR122 inh: miR-122 Renilla sensor signal increase in Huh7, primary screen, miR-122 inhibitor project, cell-based, single point, plate reader. Huh7 miR-122 Renilla luciferase sensor, 48 h; neutral wells = 0, positive control = 100. activation (reporter increase), % at 12.5 µM. actives 0.3% (n = 340,000). AID 602342, 2012;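 active = mean replicate activation score at least 90 and every replicate individually at or above 90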;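 note: higher luciferase means less miR-122 activity so hits act as miR-122 inhibitors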
Env fusion inh: inhibitors of HIV-1 Env-driven cell-cell fusion, primary screen, HeLa-JRFL effector, CEM21 target cells, luciferase | actives 1.1% (n = 360,000) | inhibition, % at 12.3 µM | AID 651610, 2012;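 active = mean replicate inhibition score of at least 50 and every replicate individually at or above 50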;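 note: 0% = plate neutral controls and 100% = maraviroc near 300 nM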
dFosB activator: activators of delta FosB homodimer, primary screen, biochemical, fluorescence polarization, TAMRA-CDK5 oligo, single point. actives 0.99% (n = 340,000). activation, % at 25 µM. purified delta FosB; percent of positive-control signal above neutral wells;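 active = mean activation above about 17%, with every replicate also reaching it, limit read from the data, passing the limit was not always enough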
Target sequence (P13346 whole entry, looked up): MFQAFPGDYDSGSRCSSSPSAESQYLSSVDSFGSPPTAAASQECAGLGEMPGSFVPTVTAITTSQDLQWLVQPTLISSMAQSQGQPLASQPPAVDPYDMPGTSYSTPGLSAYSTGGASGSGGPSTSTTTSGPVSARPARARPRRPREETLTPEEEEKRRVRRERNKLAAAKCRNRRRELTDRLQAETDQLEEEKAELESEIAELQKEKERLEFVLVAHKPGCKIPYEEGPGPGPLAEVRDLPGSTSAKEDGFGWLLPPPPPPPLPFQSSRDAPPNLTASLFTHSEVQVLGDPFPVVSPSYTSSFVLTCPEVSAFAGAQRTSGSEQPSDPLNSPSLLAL
Cneo AK release: Cryptococcus neoformans cell lysis inducers, primary screen, AK release luminescence, single concentration; C. neoformans lysis, adenylate kinase release luminescence, 4 h; normalised: neutral wells 0, clomiphene wells 100; lysis activity, % at 15 µM; actives 0.2% (n = 360,000); AID 651654, 2012;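 active = mean lysis activity across replicates of at least 80%, whatever share of replicates individually reach that level; inactive = mean lysis activity below 80%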
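read-out = cell lysis signal | test system = log-phase Cryptococcus neoformans yeast cells | input = cells at 5 × 10^6 per mL | medium = fresh YPD growth medium | signal = luminescent adenylate kinase detection reagent | timing = 4 h at 37 °C static, read 1 h later | dosing = single dose | controls = Clomiphene as positive lysis control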
INS-1E GSIS act: GLuc luminescence reporter in INS-1E cells, primary screen for activators of glucose-dependent secretion of insulin; actives 0.61% (n = 370,000); activation, % at 16.6 µM; INS-1E GLuc reporter insulin secretion, 2-3 h; AID 743287, 2014;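 active = lowest replicate activation of at least 40%, so every replicate reaches that level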;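 note: 0% = median of neutral control wells and 100% = median of IBMX positive control wells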
An asterisk follows results filed as active; [ ] = dose if it differs, or a comment. Most compounds without a hit are left out; they make up all but 2.4% or so of the library.

How did CC1=CN2C(=N)/C(=C/c3cn(CCCOc4ccccc4C)c4ccccc34)C(=O)N=C2S1 do in these assays?
Rtt109 Vps75: -0.6; miR122 inh: -1.0; Env fusion inh: 1.3; dFosB activator: 9.0; Cneo AK release: -1.0; INS-1E GSIS act: 47.2*

What do the screens show for `CO[C@H]1CN(C)C(=O)c2cc(NS(=O)(=O)c3cccc(F)c3)ccc2OC[C@@H](C)NC[C@H]1C`?
Env fusion inh: -4.0[16.7 µM]; INS-1E GSIS act: 21.0

How did CCOC(=O)C(C)N1C(=O)S/C(=C/c2ccc3c(c2)n(C)c(=O)n3C)C1=O (stereo not given) do in these assays?
Rtt109 Vps75: 53.7*; miR122 inh: 0.2; Env fusion inh: 7.9; dFosB activator: -4.6; Cneo AK release: 1.5; INS-1E GSIS act: -9.8

Results for C[C@H]1CN([C@@H](C)CO)C(=O)Cc2cc(NS(=O)(=O)c3ccc(F)cc3)ccc2O[C@@H]1CN(C)Cc1ccc(C(=O)O)cc1 ?
miR122 inh: -2.3[16.7 µM]; Env fusion inh: 10.2[16.7 µM]; Cneo AK release: -0.1; INS-1E GSIS act: 18.6

How did COCC(=O)Nc1ccc2c(c1)C(=O)N(C)C[C@H](OC)[C@H](C)CN(C(=O)CC1CC1)[C@H](C)CO2 do in these assays?
miR122 inh: -5.4[16.7 µM]; Env fusion inh: 7.0[16.7 µM]; Cneo AK release: -0.3; INS-1E GSIS act: -0.2

What do the screens show for `CC1CCc2c(sc(NC(=O)CSc3ncn[nH]3)c2C#N)C1` (stereo not given)?
Rtt109 Vps75: 1.0; miR122 inh: 6.1; Env fusion inh: 65.0*; dFosB activator: -5.8; Cneo AK release: -5.4; INS-1E GSIS act: 12.8

How did O=[N+]([O-])c1ccccc1Nc1c2ccccc2nc2ccccc12 do in these assays?
Rtt109 Vps75: -2.7; miR122 inh: 4.5; Env fusion inh: 62.0*; dFosB activator: -4.4; INS-1E GSIS act: 3.9

What do the screens show for `CCCNC(=O)N1CC2(CCN(Cc3cccnc3)CC2)c2c(n(C)c3cc(OC)ccc23)[C@@H]1CO`?
INS-1E GSIS act: 6.7

What do the screens show for `COc1ccc(S(=O)(=O)N(C)C[C@@H]2Oc3ncc(-c4cc5ccccc5o4)cc3C(=O)N([C@H](C)CO)C[C@@H]2C)cc1`?
miR122 inh: -3.4[16.7 µM]; Env fusion inh: 69.3*[16.7 µM]; Cneo AK release: -2.2

How did CCC(=O)N1CC2(C1)[C@@H](c1ccc(-c3cccc(OC)c3)cc1)[C@@H](CO)N2C(C)=O do in these assays?
INS-1E GSIS act: 4.5

What do the screens show for `COc1ccc(CN(C)C[C@@H]2OCCCC[C@H](C)Oc3ccc(NC(=O)Nc4ccc(C(F)(F)F)cc4)cc3C(=O)N([C@@H](C)CO)C[C@@H]2C)cc1`?
miR122 inh: -23.9[16.7 µM]; Env fusion inh: 75.5*[16.7 µM]; Cneo AK release: 2.1; INS-1E GSIS act: 23.8

Results for O=c1cnnc(N/N=C/c2ccc3c(c2)OCO3)[nH]1 ?
Rtt109 Vps75: 18.6; miR122 inh: 4.6; Env fusion inh: 55.2*; dFosB activator: 1.2; Cneo AK release: -0.7; INS-1E GSIS act: 37.4

What do the screens show for `O=S(=O)(NN1CCOCC1)c1ccc(Br)cc1`?
Rtt109 Vps75: 52.5*; miR122 inh: -3.4; Env fusion inh: 23.7; dFosB activator: -2.4; Cneo AK release: -1.3; INS-1E GSIS act: 0.5

Results for Cc1ccc(-c2csc3ncnc(NCCN4CCOCC4)c23)cc1 ?
Rtt109 Vps75: 9.5; miR122 inh: 8.9; Env fusion inh: inconclusive; dFosB activator: -11.2; Cneo AK release: -0.2

How did C/C(=N\NC(=O)CO/N=C(\C)c1cccs1)c1ccc(N)cc1 do in these assays?
Rtt109 Vps75: 1.9; miR122 inh: 4.3; Env fusion inh: 6.7; dFosB activator: 1.1; Cneo AK release: 3.0; INS-1E GSIS act: 45.8*

What do the screens show for `Cc1ccc(-c2csc3nnc(SCC(=O)Nc4cccc(C)n4)n23)cc1`?
Rtt109 Vps75: -3.1; miR122 inh: -4.5; Env fusion inh: 107.0*; dFosB activator: -0.7; Cneo AK release: 0.3; INS-1E GSIS act: 3.9

What do the screens show for `COc1ccc(-c2c(C)nn3c(C)cc(C)nc23)cc1`?
Rtt109 Vps75: 57.7*; miR122 inh: -4.9; Env fusion inh: -310.9; dFosB activator: -5.0; Cneo AK release: 3.1; INS-1E GSIS act: 18.0
